Data set [1] concerns the target T1, Trace amine-associated receptor 1 (Mus musculus, UniProt Q923Y8). Briefly: Antagonist activity at mouse TAAR1 assessed as reversal of endogenous beta-PEA effect. Format: functional. The procedure, abridged:
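Mouse TAAR1 antagonist dose–response run as an in vitro cAMP functional assay. Efficacy is the reversal of the effect of the endogenous agonist β-PEA, with 100% efficacy defined as 0% min% stim. Values are averages of at least two independent experiments.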

Data set [2] concerns the target Trace amine-associated receptor 1 (Mus musculus) (UniProt Q923Y8). As to the kind of experiment: Antagonist activity at mouse TAAR1 assessed as residual stimulation by in vitro cAMP functional assay relative to control. On the set-up: concentration or dose not given beside the values. The procedure, abridged: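 Mouse TAAR1 in vitro cAMP functional assay using the endogenous agonist β-PEA. The read-out is the residual β-PEA stimulation remaining at the maximum test-compound concentration. Values are averages of at least two independent experiments.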

Data set [3] addresses T1, Trace amine-associated receptor 1. Briefly: Inhibition of mouse TAAR1.
Data set [4] is described as follows: Intrinsic clearance in mouse liver microsomes measured per mg of protein. In kind it is ADME, Microsome. The essentials:
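Intrinsic clearance from in vitro incubation of compound with mouse liver microsomes, expressed per mg microsomal protein.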

The nature of data set [5]: Lipophilicity, log D of the compound. Format: physicochemical. Particulars: octanol/water.
Data set [6] is described as follows: Aqueous solubility of the compound. In kind it is physicochemical. The settings on record: buffer.
In data set [7] the target is T2, Trace amine-associated receptor 1 (Homo sapiens, UniProt Q96RJ0).
T2 sequence (Q96RJ0 whole entry): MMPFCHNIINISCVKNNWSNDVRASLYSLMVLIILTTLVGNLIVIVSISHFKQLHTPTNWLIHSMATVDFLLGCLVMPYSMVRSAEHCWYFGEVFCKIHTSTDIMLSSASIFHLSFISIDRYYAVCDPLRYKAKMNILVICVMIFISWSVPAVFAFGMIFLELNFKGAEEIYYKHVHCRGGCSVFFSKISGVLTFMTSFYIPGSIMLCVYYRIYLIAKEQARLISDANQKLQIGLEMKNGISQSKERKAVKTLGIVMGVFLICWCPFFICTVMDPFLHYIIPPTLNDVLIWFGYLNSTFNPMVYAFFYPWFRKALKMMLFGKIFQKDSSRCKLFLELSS
As to the kind of experiment: Inhibition of human TAAR1. The procedure, abridged: (§1)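 In vitro cAMP functional assay with antagonism read as reversal of the response to the endogenous agonist beta-PEA. Efficacy was scaled so that 100% equals 0% minimum stimulation. Residual beta-PEA stimulation was taken at the highest test-compound concentration. Values are means of at least two independent experiments, with duplicates typically within a twofold margin.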

Data set [8] deals with T2, Trace amine-associated receptor 1. Briefly: Antagonist activity at human TAAR1 assessed as reversal of endogenous beta-PEA effect. In kind it is functional. The procedure, abridged: as §1
The test system of the next data set is Liver microsomes. As to the kind of experiment: Intrinsic clearance in human liver microsomes measured per mg of protein. In kind it is ADME, Microsome. The procedure, abridged: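 In vitro incubation with human liver microsomes. Intrinsic clearance is expressed per mg microsomal protein per minute.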
In data set [9] the target is Trace amine-associated receptor 1 (Rattus norvegicus, UniProt Q923Y9). Briefly: Inhibition of rat TAAR1. The essentials: as §1
Chain of Trace amine-associated receptor 1 (Rattus norvegicus, UniProt Q923Y9) (Q923Y9 whole entry): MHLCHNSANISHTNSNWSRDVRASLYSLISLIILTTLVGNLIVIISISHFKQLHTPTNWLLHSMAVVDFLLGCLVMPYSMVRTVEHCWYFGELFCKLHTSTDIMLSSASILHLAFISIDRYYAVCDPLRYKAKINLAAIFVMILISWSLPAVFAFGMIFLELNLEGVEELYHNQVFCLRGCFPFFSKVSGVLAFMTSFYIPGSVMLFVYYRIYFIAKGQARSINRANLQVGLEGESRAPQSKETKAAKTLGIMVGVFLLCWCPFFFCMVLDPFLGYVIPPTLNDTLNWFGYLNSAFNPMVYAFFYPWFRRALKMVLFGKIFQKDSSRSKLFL

Chain of Trace amine-associated receptor 1 (Mus musculus) (Q923Y8 whole entry): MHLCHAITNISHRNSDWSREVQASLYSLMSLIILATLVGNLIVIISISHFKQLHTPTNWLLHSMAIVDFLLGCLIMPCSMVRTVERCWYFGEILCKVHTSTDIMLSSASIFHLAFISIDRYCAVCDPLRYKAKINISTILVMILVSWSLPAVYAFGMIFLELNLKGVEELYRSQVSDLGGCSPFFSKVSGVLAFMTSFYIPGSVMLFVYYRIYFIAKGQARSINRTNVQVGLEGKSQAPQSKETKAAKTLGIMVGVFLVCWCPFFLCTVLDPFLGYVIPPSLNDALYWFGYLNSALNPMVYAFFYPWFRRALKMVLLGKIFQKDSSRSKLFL
T1 sequence (Q923Y8 whole entry): as above

For `COc1cccc(NC(=O)c2ccc(NC(C)C)c([N+](=O)[O-])c2)c1`, in data set [1], the IC50 was determined as 142 nM. In [2], the Activity was 0%.

Take `CCCNc1ccc(C(=O)Nc2cccc(OC)c2)cc1[N+](=O)[O-]`: the IC50 in data set [1] was found to be 13 nM. Besides, the Activity in data set [2] is 14%.

With `CCNc1ccc(C(=O)Nc2cccc(OC)c2)cc1[N+](=O)[O-]`, the IC50 in data set [1] was 75 nM. In addition, in [2], the Activity was determined as 23%.

For `CCc1cccc(NC(=O)c2ccc(N3CCCC3)c(C(F)(F)F)c2)c1`, the IC50 in [1] worked out at 470 nM. The Activity in data set [2] was 0%.

In the case of `O=C(Nc1cccc(F)c1)c1ccc(N2CCCC2)c(C(F)(F)F)c1`, in data set [1], the IC50 was determined as 20 nM. In addition, the Activity in data set [2] was found to be 0%.

Take `O=C(Nc1cccc(OC(F)(F)F)c1)c1ccc(N2CCCC2)c(C(F)(F)F)c1`: in data set [3], the Ki was determined as 101 nM.

For `COc1cccc(NC(=O)c2ccc(NCc3ccccc3)c([N+](=O)[O-])c2)c1`, the IC50 in data set [1] stood at 14 nM. Further, the Activity in data set [2] is 3%.

In the case of `COc1cccc(NC(=O)c2ccc(N3CCC3)c([N+](=O)[O-])c2)c1`, the IC50 in data set [1] worked out at 200 nM. Also, the Activity in data set [2] was determined as 9%.

Take `COc1cccc(NC(=O)c2ccc(Nc3ccccc3)c([N+](=O)[O-])c2)c1`: in data set [1], the IC50 was determined as 175 nM. The Activity in data set [2] came out at 0%.

For `COc1cccc(NC(=O)c2cccc(S(C)(=O)=O)c2)c1`, the Ki in [3] was 6000 nM.

In data set [4], `COc1cccc(NC(=O)c2cnc(N3CCC(C)CC3)c(C(F)(F)F)c2)c1` had a clearance of 107 µL/min/mg. In data set [5], this compound returned a logD of more than 4.

`COc1cccc(NC(=O)c2ccc(F)c(C(C)=O)c2)c1` yielded a Ki in data set [3] of 139 nM.

Take `Cc1cccc(NC(=O)c2ccc(N3CCCC3)c(C(F)(F)F)c2)c1`: the IC50 in [1] worked out at 70 nM. Moreover, in data set [2], the Activity was 0%.

Regarding `COc1cccc(NC(=O)c2ccc(S(=O)(=O)N3CC(C)CC(C)C3)c(F)c2)c1` (racemic), the IC50 in data set [1] is 6 nM; in data set [8], more than 10000 nM. The same compound registered a solubility in data set [6] of less than 1 µg/mL. Moreover, the results for the Ki in data set [7], in data set [3] and in data set [9] were more than 20000 nM, 4 nM and 1390 nM, respectively. In addition, the clearance worked out at 1700 µL/min/mg in data set [4] and 538 µL/min/mg in the data set with Liver microsomes. In addition, the Activity in data set [2] was found to be 28%.

The compound `COc1cccc(NC(=O)c2ccc(F)c(F)c2)c1` displayed a Ki in data set [3] of 229 nM.

In turn, `COc1cccc(NC(=O)c2ccc(F)c(C#N)c2)c1` showed a Ki in [3] of 149 nM.

For `COc1cccc(NC(=O)c2ccc(Br)c([N+](=O)[O-])c2)c1`, the IC50 in [1] stood at 43 nM. Also, the Activity in data set [2] came to 0%.

For `COc1cccc(NC(=O)c2ccc(N)c([N+](=O)[O-])c2)c1`, in data set [3], the Ki is 1920 nM.

`COc1cccc(NC(=O)c2ccc(-n3cccn3)c([N+](=O)[O-])c2)c1` showed a Ki in data set [3] of 262 nM.

Consider `COc1cccc(NC(=O)c2ccc(N3CCCC3)c(C(F)(F)F)c2)c1`, for which the IC50 in data set [1] was 67 nM. The clearance in data set [4] was found to be 341 µL/min/mg. Besides, in [2], the Activity came to 0%. The affinity in data set [3], expressed as Ki, was 3 nM.

As for `COc1cccc(NC(=O)c2ccc(N3CCC(C)CC3)c([N+](=O)[O-])c2)c1`, the IC50 in data set [1] amounted to 60 nM; in data set [8], 3790 nM. This compound gave a solubility in [6] of less than 1 µg/mL. Moreover, the Ki in data set [7] was more than 20000 nM. Besides, the results for the clearance (in data set [4]; in the data set on Liver microsomes) were 396 µL/min/mg and 154 µL/min/mg, respectively. Further, the Activity in data set [2] came out at 0%. The same compound came in with a logD in data set [5] of more than 3.

`COc1cccc(NC(=O)c2ccc(N3CCOCC3)c([N+](=O)[O-])c2)c1`: the IC50 in data set [1] came out at 79 nM. The clearance in data set [4] turned out to be 18 µL/min/mg. The Activity in [2] amounted to 0%. The same compound displayed a Ki in data set [3] of 103 nM. Also, the logD in data set [5] was determined as 2.7.

In data set [3], `COc1cccc(NC(=O)c2ccc(N3CCN(C)CC3)c([N+](=O)[O-])c2)c1` came in with a Ki of 164 nM.

In the case of `COc1cccc(NC(=O)c2ccc(F)c(S(=O)(=O)N3CCCCC3)c2)c1`, the affinity in data set [3] corresponds to a Ki of 694 nM.

Take `COc1cccc(NC(=O)c2cccc([N+](=O)[O-])c2)c1`: in data set [1], the IC50 is 665 nM. Also, in data set [2], the Activity turned out to be 0%. In data set [3], this compound yielded a Ki of 189 nM.

Turning to `COc1cccc(NC(=O)c2ccc(F)c(C)c2)c1`, affinity in data set [3] was put at a Ki of 1580 nM.

In [3], `O=C(Nc1cccc(Oc2ccccc2)c1)c1ccc(N2CCCC2)c(C(F)(F)F)c1` came in with a Ki of 82 nM.

Take `O=C(Nc1cccc(Cl)c1)c1ccc(N2CCCC2)c(C(F)(F)F)c1`: the IC50 in data set [1] was found to be 245 nM. Further, the Activity in [2] amounted to 0%.

In data set [3], `COc1cccc(NC(=O)c2ccc(Cl)c(Cl)c2)c1` registered a Ki of 25 nM.

On to `COc1cccc(NC(=O)c2cnc(N3CCCC3)c(C(F)(F)F)c2)c1`, for which the clearance in data set [4] is 321 µL/min/mg.

For `COc1cccc(NC(=O)c2ccc(N3CCCC3)c([N+](=O)[O-])c2)c1`, in [1], the IC50 came out at 17 nM. Besides, the Activity in data set [2] amounted to 0%.

Consider `O=C(Nc1cccc(OC(F)F)c1)c1ccc(N2CCCC2)c(C(F)(F)F)c1`, for which the 50% inhibitory concentration (IC50) in [1] turned out to be 187 nM. Also, the Activity in data set [2] stood at 0%.

With `CC(=O)c1cccc(NC(=O)c2ccc(N3CCCC3)c(C(F)(F)F)c2)c1`, the IC50 in [1] amounted to 120 nM. Further, the Activity in [2] stood at 0%.

For the compound `O=C(Nc1cccc(OC(F)(F)C(F)F)c1)c1ccc(N2CCCC2)c(C(F)(F)F)c1`, the IC50 in [1] was found to be 364 nM. In addition, the Activity in [2] turned out to be 0%.

Take `CC(C)Oc1cccc(NC(=O)c2ccc(N3CCCC3)c(C(F)(F)F)c2)c1`: in data set [1], the IC50 was 27 nM. Moreover, the Activity in data set [2] was found to be 0%. Besides, the affinity in [3], expressed as Ki, was 4 nM.

With `O=C(Nc1cccc(Br)c1)c1ccc(N2CCCC2)c(C(F)(F)F)c1`, in data set [1], the IC50 was determined as 568 nM. In addition, in data set [2], the Activity worked out at 0%.

For the compound `COc1cccc(NC(=O)c2ccc(F)c(S(N)(=O)=O)c2)c1`, the affinity in data set [3], expressed as Ki, was 7430 nM.

Take `COc1cccc(NC(=O)c2ccc(F)c(OC(F)(F)F)c2)c1`: the Ki in data set [3] worked out at 138 nM.

In the case of `COc1cccc(NC(=O)c2ccc(N3CCCCC3)c([N+](=O)[O-])c2)c1`, the IC50 in data set [1] is 19 nM. Moreover, the Activity in data set [2] was 0%.

For the compound `COc1cccc(NC(=O)c2ccc(Cl)c([N+](=O)[O-])c2)c1`, in data set [1], the IC50 was 12 nM. Further, the Activity in data set [2] is 0%.
